Results taken from ChEMBL document CHEMBL1126041, “Leukotriene B4 receptor antagonists: the LY255283 series of hydroxyacetophenones” (J Med Chem, 1992).

Assays:
[1] = molecular target: Leukotriene B4 receptor 1 (Homo sapiens) (UniProt Q15722); assay: Inhibition of binding of [3H]LTB4 to the leukotriene B4 receptor of human peripheral neutrophils (PMN) at a concentration of 10 uM.
Method in brief: (§1)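 Neutrophils isolated by Ficoll-Hypaque centrifugation, dextran 70 sedimentation and hypotonic lysis (≥90% neutrophils, ≥90% viable), 2 × 10^7 cells/mL in Hank's balanced salt solution with 0.1% ovalbumin. Compound in DMSO plus 2.65 nM [3H]LTB4 (stock), 10 min at 4 °C. Cells spun through dibutyl/dinonyl phthalate (7:2), pellet counted by scintillation. Triplicate incubations averaged. Reported as % inhibition of specific binding; nonspecific binding taken with >2000-fold excess unlabeled LTB4.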

[2] = molecular target: Leukotriene B4 receptor 1 (Homo sapiens) (UniProt Q15722); assay: Inhibition of [3H]LTB4 binding to leukotriene B4 receptor from human peripheral neutrophils (PMN), at a concentration of 1 uM; method in brief: as §1
[3] = molecular target: Leukotriene B4 receptor (Homo sapiens) (UniProt Q9NPC1+Q15722); assay: Inhibition of [3H]LTB4 binding to leukotriene B4 receptor of human peripheral neutrophils (PMN) at a concentration of 0.1 uM.; type: protein assay; method in brief: as §1
Chain of Leukotriene B4 receptor (Homo sapiens) (Q15722 whole entry, looked up): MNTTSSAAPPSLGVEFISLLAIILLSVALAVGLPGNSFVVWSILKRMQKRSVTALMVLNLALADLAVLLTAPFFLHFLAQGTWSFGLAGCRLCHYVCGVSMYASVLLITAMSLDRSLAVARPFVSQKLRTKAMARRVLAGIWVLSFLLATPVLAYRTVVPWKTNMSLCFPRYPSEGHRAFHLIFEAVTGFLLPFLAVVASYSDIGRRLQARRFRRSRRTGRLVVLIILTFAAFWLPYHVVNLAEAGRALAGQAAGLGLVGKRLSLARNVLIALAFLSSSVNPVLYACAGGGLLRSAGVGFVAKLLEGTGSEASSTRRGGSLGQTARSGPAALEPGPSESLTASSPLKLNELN
Chain of Leukotriene B4 receptor (Homo sapiens) (Q9NPC1 whole entry, looked up): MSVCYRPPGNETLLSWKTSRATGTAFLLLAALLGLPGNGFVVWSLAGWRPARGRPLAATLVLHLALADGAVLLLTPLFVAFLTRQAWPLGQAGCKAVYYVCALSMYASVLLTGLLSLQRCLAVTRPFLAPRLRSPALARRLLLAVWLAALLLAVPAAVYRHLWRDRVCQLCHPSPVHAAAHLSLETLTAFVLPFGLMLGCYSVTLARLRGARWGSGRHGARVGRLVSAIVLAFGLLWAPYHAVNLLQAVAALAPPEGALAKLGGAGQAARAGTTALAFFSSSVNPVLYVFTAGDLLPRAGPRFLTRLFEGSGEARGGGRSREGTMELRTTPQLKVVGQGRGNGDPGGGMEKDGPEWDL

Chain of Leukotriene B4 receptor 1 (Homo sapiens) (Q15722 whole entry): as the sequence (Q15722 whole entry, looked up) above

| SMILES | inhibition [1] | inhibition [2] | inhibition [3] |
| --- | --- | --- | --- |
| CCc1cc(C(C)=O)c(O)cc1OCCCCc1nnn[nH]1 | 49% | 19% |  |
| CCc1cc(C(C)=O)c(O)cc1OCCCCCC(C)(C)c1nn[nH]n1 | 102% | 93% | 56% |
| C=CCc1cc(C(C)=O)c(O)cc1OCCCCCCCCC#N | 86% | 50% |  |
| CCc1cc(C(C)=O)c(O)cc1OCCCCCCS(C)(=O)=O | 99% | 62% |  |
| CC(=O)c1cc(CC2CO2)c(OCCCCC#N)cc1O (stereo not drawn) | 62% | 24% |  |
| CCc1cc(C(C)=O)c(O)cc1OCCCCCn1cncn1 | 82% | 30% |  |
| C=CCc1cc(C(C)=O)c(OC)cc1OCCCCC#N | 13% | 8% |  |
| C=CCc1cc(C(C)=O)c(O)cc1OCCCCCCC#N | 97% | 63% |  |
| CCc1cc(C(C)=O)c(O)cc1OCCCC(C)(C)C#N | 85% | 46% | 13% |
| C=CCc1cc(C(C)=O)c(O)cc1OCCCCCCCC#N | 88% | 52% |  |
| CC(=O)c1cc(C(C)(C)C)c(OCCCCCC(C)(C)C#N)cc1O | 1% | 2% |  |
| C=CCc1cc(C(C)=O)c(O)cc1OCCCCCCC | 31% | 8% |  |
| C=CCc1cc(C(C)=O)c(O)cc1OCCCCCC(C)(C)O | 98% | 60% |  |
| CCCCc1cc(C(C)=O)c(O)cc1OCCCCC#N | 41% | 13% |  |
| C=CCc1cc(C(=O)CC)c(O)cc1OCCCCC#N | 77% | 36% |  |
| CCCCCc1cc(C(C)=O)c(O)cc1OCCCCC#N | 31% | 14% |  |
| CCc1cc(C(C)=O)c(O)cc1OCCCCCCC(=O)Nc1nn[nH]n1 | 101% | 83% |  |
| CCc1cc(C(C)=O)c(O)cc1Oc1cccc(C#N)c1 | 11% | 8% |  |
| CCc1cc(C(C)=O)c(O)cc1OCCCC(C)(C)C(=O)O | 89% | 43% | 12% |
| CCc1cc(C(C)=O)c(O)cc1OCCCCCCC(=O)N(C)C | 100% | 61% |  |
| CCCc1cc(C(C)=O)ccc1OCCCCC#N | 44% | 19% |  |
| CC(=O)c1ccc(OCCCCC#N)cc1O | 0% | 0% |  |

| SMILES | inhibition [1] | inhibition [2] | inhibition [3] |
| --- | --- | --- | --- |
| C=CCc1cc(C(=O)c2ccccc2)c(O)cc1OCCCCC#N | 33% | 5% |  |
| CCc1cc(C(C)=O)c(O)c(C)c1OCCCCCC(C)(C)c1nnn[nH]1 | 42% | 9% |  |
| CCCc1cc(C(C)=O)c(O)c(CCC)c1OCCCCC#N | 0% | 0% |  |
| C=CCc1cc(C(C)=O)c(O)cc1OCCCCC | 60% | 23% |  |
| C=CCc1cc(C(C)=O)c(O)cc1OCCCCCC | 50% | 9% |  |
| CCCc1cc(C(C)=O)c(O)cc1OCCCCC(=O)O | 11% | 0% |  |
| C=CCc1cc(C(C)=O)c(O)cc1OCCCCCC#N | 81% | 41% |  |
| CC(=O)c1cc(CO)c(OCCCCCCC#N)cc1O | 40% | 8% |  |
| CCCc1cc(C(C)=O)c(O)cc1OCCCCC#N | 84% | 37% |  |
| CC(=O)c1cc(C(C)=O)c(OCCCCC#N)cc1O | 8% | 0% |  |
| C=CCc1cc(C(C)=O)c(O)cc1OCCCCC#N | 92% | 57% |  |
| C=CCc1cc(C(C)=O)c(O)cc1OCCCCO | 48% | 9% |  |
| C=CCc1cc(C(C)=O)c(O)cc1OCc1ccccc1C#N | 47% | 6% |  |
| CC(=O)c1cc(CC(C)O)c(OCCCCC#N)cc1O (stereo not drawn) | 10% | 6% |  |
| C#CCCCCOc1cc(O)c(C(C)=O)cc1CC=C | 74% | 29% |  |
| CCc1cc(C(C)=O)c(O)cc1OCCCCN(C)C | 4% | 3% |  |
| CCc1cc(C(C)=O)c(O)cc1OCCCCCC[S+](C)[O-] (stereo not drawn) | 92% | 50% |  |
| CCCc1cc(C(C)=O)c(O)cc1OCCCCN | 6% | 0% |  |
| C=CCc1cc(C(C)=O)c(O)cc1OCc1ccc(CC#N)cc1 | 30% | 17% |  |
| CCCc1cc(C(C)=O)c(O)cc1OCCCCCC(=O)O | 73% | 24% |  |
| C=CCc1cc(C(C)=O)c(O)cc1OCCCCCC(=O)OC | 106% | 65% |  |
| C=CCc1cc(C(C)=O)c(O)cc1OCCCCCC(C)=O | 98% | 58% |  |

| SMILES | inhibition [1] | inhibition [2] | inhibition [3] |
| --- | --- | --- | --- |
| C=CCc1cc(C(C)=O)c(O)cc1OCCCC#N | 47% | 6% |  |
| CCc1cc(C(C)=O)c(O)cc1OCCCC(C)(C)c1nnn[nH]1 | 100% | 76% | 28% |
| C=CCc1cc(C(C)=O)c(O)cc1OCCCCCC(=O)N(C)C | 92% | 54% |  |
| CCc1cc(C(C)=O)c(O)cc1OCCCCCCSC | 71% | 14% |  |
| CCc1cc(C(C)=O)c(O)cc1OCCCCCCC#N | 103% | 73% |  |
| CCc1cc(C(C)=O)c(O)cc1OCCCCCCc1nnn[nH]1 | 91% | 60% |  |
| CCCc1cc(C(C)=O)c(O)cc1OCCCCNC(C)=O | 71% | 23% |  |
| CCc1cc(C(C)=O)c(O)cc1OCCCCN1CCOCC1 | 32% | 9% |  |
| C=CCc1cc(C(C)=O)c(O)cc1OCc1cccc(C#N)c1 | 71% | 58% | 25% |
| C=CCc1cc(C(C)=O)c(O)cc1OCc1cccc(CC#N)c1 | 16% | 0% |  |
| COCc1cc(C(C)=O)c(O)cc1OCCCCCCC#N | 47% | 7% |  |
| CCc1cc(C(C)=O)c(O)cc1OCCCCCC(C)(C)c1nnn(C)n1 | 95% | 66% | 16% |
| C=CCc1cc(C(C)=O)c(O)cc1OCCCCCC(N)=O | 88% | 37% |  |
| CCCc1c(OCCCCC#N)ccc(C(C)=O)c1O | 0% | 9% |  |
| CCc1cc(C(C)=O)c(O)cc1OCCCCCCCC(C)(C)c1nnn[nH]1 |  | 96% | 49% |
| CC(=O)c1cc(C)c(OCCCCC#N)cc1O | 79% | 35% |  |
| CCc1cc(C(C)=O)c(O)cc1OCCCCC#N | 92% | 57% |  |
| CCCc1cc(C(C)=O)c(Cl)cc1OCCCCC#N | 35% | 13% |  |
| C=CCc1cc(C(C)=O)c(O)cc1OCCCCCCCCCCC#N | 50% | 14% |  |
| CC(=O)c1cc(C=O)c(OCCCCC#N)cc1O | 6% | 3% |  |
| CCc1cc(C(C)=O)c(O)cc1OCc1cccc(C#N)c1 | 58% | 61% | 18% |
| C=CCc1cc(C(C)=O)c(O)cc1OCCCCCC(=O)NO | 85% | 28% |  |

| SMILES | inhibition [1] | inhibition [2] | inhibition [3] |
| --- | --- | --- | --- |
| CCc1cc(C(C)=O)c(O)cc1OCCCCCCC(=O)NC | 97% | 54% |  |
| CCc1cc(C(C)=O)c(O)cc1OCc1ccc(C(=O)O)cc1 | 22% | 0% |  |
| CCc1cc(C(C)=O)c(O)cc1OCCCCC(C)(C)c1nnn[nH]1 |  | 66% | 17% |
| CCc1cc(C(C)=O)c(O)cc1OCCCCCC(C)(C)C(=O)O | 104% | 73% | 20% |
| CCc1cc(C(C)=O)c(O)cc1OCCCCCCCC(C)(C)C#N | 66% | 29% | 6% |
| CCc1cc(C(C)=O)c(O)cc1OCCCCCC(C)(C)c1nnnn1C | 99% | 59% | 14% |
| CSCc1cc(C(C)=O)c(O)cc1OCCCCCCC#N | 97% | 64% |  |
| CCC1(c2ccc(N)cc2)CCC(=O)NC1=O (stereo not drawn) | 82% | 29% |  |
| C=CCc1cc(C(C)=O)c(O)cc1OCC#N | 20% | 2% |  |
| CCc1cc(C(C)=O)c(O)cc1OCCCCCC(C)(C)C#N | 85% | 53% | 17% |
| CCc1cc(C(C)=O)c(O)cc1OCc1ccc(C#N)cc1 | 7% | 11% | 0% |
| CCc1cc(C(C)=O)c(O)cc1OCCCCC(C)(C)C#N | 79% | 30% | 5% |
| CCCCCCc1cc(C(C)=O)c(O)cc1OCCCCC#N | 51% | 13% |  |
| C=CCCCCOc1cc(O)c(C(C)=O)cc1CC=C | 73% | 27% |  |
| C=CCc1ccc(O)cc1OCCCCC#N | 29% | 9% |  |
| CCc1cc(C(C)=O)c(O)cc1OCCCC(C)(C)C(N)=O | 92% | 51% | 16% |
| CCc1cc(C(C)=O)c(O)cc1OCCCCCCC(=O)O | 87% | 38% |  |
| CCc1cc(C(C)=O)c(O)cc1OCCCCCCC(C)(C)c1nnn[nH]1 |  | 67% | 13% |
| C=CCc1cc(C(=O)CCCCCCCCC)c(O)cc1OCCCCC#N | 10% | 7% |  |
| C=CCc1cc(C(C)=O)c(O)cc1OCCCC | 32% | 8% |  |
| C=CCc1cc(C(C)=O)c(O)cc1OCc1ccc(C#N)cc1 | 22% | 28% |  |
